Measured values published in ChEMBL document CHEMBL4184229, “Synthesis, biological evaluation and docking study of a new series of di-substituted benzoxazole derivatives as selective COX-2 inhibitors and anti-inflammatory agents” (Bioorg Med Chem, 2018).

Assays:
[1] = target: T1, Prostaglandin G/H synthase 1 (Ovis aries, UniProt P05979); test: Inhibition of ovine COX1 assessed as reduction in Prostaglandin production by enzyme immunoassay
T1 sequence (P05979 whole entry): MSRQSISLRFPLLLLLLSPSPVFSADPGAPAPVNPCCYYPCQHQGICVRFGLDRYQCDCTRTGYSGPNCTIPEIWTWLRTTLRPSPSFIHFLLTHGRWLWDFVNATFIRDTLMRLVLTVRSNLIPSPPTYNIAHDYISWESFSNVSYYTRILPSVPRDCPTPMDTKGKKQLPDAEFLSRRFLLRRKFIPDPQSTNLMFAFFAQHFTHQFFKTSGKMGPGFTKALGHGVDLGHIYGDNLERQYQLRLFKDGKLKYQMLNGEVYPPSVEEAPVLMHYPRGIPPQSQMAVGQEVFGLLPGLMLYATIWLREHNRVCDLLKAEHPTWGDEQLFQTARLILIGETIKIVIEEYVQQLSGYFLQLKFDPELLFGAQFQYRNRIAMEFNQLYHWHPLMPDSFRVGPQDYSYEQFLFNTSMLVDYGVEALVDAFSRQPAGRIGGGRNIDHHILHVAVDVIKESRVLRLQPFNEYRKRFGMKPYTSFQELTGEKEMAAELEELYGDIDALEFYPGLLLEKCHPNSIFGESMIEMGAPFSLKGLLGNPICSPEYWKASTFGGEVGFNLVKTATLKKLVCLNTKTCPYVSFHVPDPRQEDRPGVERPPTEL
Method in brief: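 Enzyme immunoassay kit with ovine COX-1 (human recombinant COX-2 also supplied). Colour intensity read spectrophotometrically; signal is proportional to PG tracer bound to the well and inversely proportional to free PG in the well. Inhibition calculated against control incubations. IC50 taken from the log concentration vs % inhibition curve.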

Rattus norvegicus [2] = test: Anti-inflammatory activity against carrageenan-induced Wistar albino rat paw edema model assessed as paw edema volume at 20 mg/kg, po pretreated for 30 mins followed by carrageenan-challenge measured immediately by plethysmographic method (reference value: 0.7 ml); format: functional
Rattus norvegicus [3] = test: Anti-inflammatory activity against carrageenan-induced Wistar albino rat paw edema model assessed as paw edema volume at 20 mg/kg, po pretreated for 30 mins followed by carrageenan-challenge measured after 3 hrs by plethysmographic method (reference value: 1.14 ml); format: functional
Rattus norvegicus [4] = test: Anti-inflammatory activity against carrageenan-induced Wistar albino rat paw edema model assessed as inhibition of paw edema at 20 mg/kg, po pretreated for 30 mins followed by carrageenan-challenge measured at 1 hr interval for 3 hrs by plethysmographic method relative to control; format: functional
Method in brief: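 Wistar albino rats housed at 25-28 °C, 50–65% relative humidity, 12 h light/dark cycle; five per group. Oral dosing; control group given an equivalent volume of normal saline. Half an hour later, 0.1 ml of 1.0% w/v carrageenan in 0.9% saline injected into the sub-plantar tissue of the hind paw. […] Values taken at 3 h as mean ± SEM; Tukey's test versus control.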

Rattus norvegicus [5] = test: Ulcerogenicity in Wistar albino rat assessed as severity index at 60 mg/kg, po measured after 6 hrs; format: toxicity, organism-based; details: in vivo

Compound	IC50 [1] [µM]	Activity (Rattus norvegicus [2]) [mL]	Activity (Rattus norvegicus [3]) [mL]	inhibition in vivo at 20 mg/kg (Rattus norvegicus [4]) [%]	UI (Rattus norvegicus [5])
COc1ccc(-c2nc3cc(NC(=O)c4cc([N+](=O)[O-])ccc4Cl)ccc3o2)cc1OC	10.2	–	–	–	–
COc1ccc(-c2nc3cc(NC(=O)c4ccc(Cl)cc4)ccc3o2)cc1OC	7.32	–	–	–	–
COc1ccc(-c2nc3cc(NC(=O)c4cccc(Cl)c4)ccc3o2)cc1OC	8.82	–	–	–	–
COc1ccc(-c2nc3cc(NC(=O)c4ccccc4Cl)ccc3o2)cc1OC	1.02	0.66	0.74	84.1	0.8
COc1ccc(C(=O)Nc2ccc3oc(-c4ccc(OC)c(OC)c4)nc3c2)cc1OC	8.2	–	–	–	–
COc1ccc(-c2nc3cc(NC(=O)c4cccc(C)c4)ccc3o2)cc1OC	5.21	–	–	–	–
COc1ccc(-c2nc3cc(NC(=O)c4ccc(O)cc4)ccc3o2)cc1OC	58.2	–	–	–	–
COc1cc(OC)cc(C(=O)Nc2ccc3oc(-c4ccc(OC)c(OC)c4)nc3c2)c1	6.02	0.67	0.81	68.2	2.1
COc1ccc(-c2nc3cc(NC(=O)c4ccc([N+](=O)[O-])cc4Cl)ccc3o2)cc1OC	5.15	0.71	0.77	72.7	1
COc1ccc(-c2nc3cc(NC(=O)c4ccc(C)cc4)ccc3o2)cc1OC	7.84	–	–	–	–
COc1ccc(-c2nc3cc(NC(=O)c4ccc([N+](=O)[O-])cc4)ccc3o2)cc1OC	3.23	0.71	0.8	79.5	1.8
COc1ccc(-c2nc3cc(NC(=O)c4ccccc4)ccc3o2)cc1OC	6.2	–	–	–	–
COc1ccc(-c2nc3cc(NC(=O)c4ccccc4Br)ccc3o2)cc1OC	10.1	–	–	–	–
COc1ccc(-c2nc3cc(NC(=O)c4ccccc4C)ccc3o2)cc1OC	9.21	–	–	–	–
COc1ccc(-c2nc3cc(NC(=O)c4cccc([N+](=O)[O-])c4)ccc3o2)cc1OC	5.52	0.57	0.77	54.5	–
COc1ccc(C(=O)Nc2ccc3oc(-c4ccc(OC)c(OC)c4)nc3c2)cc1	16.3	–	–	–	–
CC(C)Cc1ccc(C(C)C(=O)O)cc1 (configuration not stated) [IBUPROFEN]	–	–	–	65.9	2.2
